Measured values from ChEMBL document CHEMBL2401718, “Structure-cytotoxic activity relationship of 3-arylideneflavanone and chromanone (E,Z isomers) and 3-arylflavones” (Bioorg Med Chem Lett, 2013).

Experiments:
NALM-6 = test: Cytotoxicity against human NALM6 cells after 46 hrs by MTT assay; assay type: functional, cell-based; conditions: NALM-6, 46 h
Procedure, shortened: (§1)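 MTT read-out of survival in cells treated with test compound and compared with untreated control cells. IC50 is the concentration that lowers the surviving cell fraction to 50% of control. Values are means (μM) ± standard deviation from 3 experiments, each run in quintuple. Cancer-line IC50s were compared with normal-cell (HUVEC) IC50s by unpaired t-test.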

WM-115 = test: Cytotoxicity against human WM115 cells after 46 hrs by MTT assay; assay type: functional, cell-based; conditions: WM-115, 46 h; procedure, shortened: as §1
[1] = Lipophilicity, log P of the compound by HPLC analysis; assay type: physicochemical
HL-60 = test: Cytotoxicity against human HL60 cells after 46 hrs by MTT assay; assay type: functional, cell-based; conditions: HL-60, 46 h; procedure, shortened: as §1
HUVEC = test: Cytotoxicity against HUVEC after 46 hrs by MTT assay; assay type: cell-based; conditions: Homo sapiens; procedure, shortened: as §1

| SMILES | IC50 (NALM-6) [µM] | IC50 (WM-115) [µM] | logP [1] | IC50 (HL-60) [µM] | IC50 (HUVEC) [µM] |
| --- | --- | --- | --- | --- | --- |
| O=c1c(Cc2ccc([N+](=O)[O-])cc2)coc2ccccc12 | 5 | 6.1 | 3.93 | 2.4 | 5.4 |
| O=C1/C(=C/c2ccncc2)C(c2ccccc2)Oc2ccccc21 (stereo unspecified) | 1.6 | 6.3 | 2.98 | 0.9 | 5.77 |
| O=C1/C(=C/c2ccc(Cl)cc2)C(c2ccccc2)Oc2ccccc21 (stereo unspecified) | 7.4 | 52 | 4.46 | 5.8 | – |
| Cc1ccc(/C=C2/C(=O)c3ccccc3OC2c2ccccc2)cc1 (stereo unspecified) | 51.4 | 60.1 | 4.36 | 40.9 | – |
| O=C1/C(=C\c2ccccc2)C(c2ccccc2)Oc2ccc(O)cc21 (stereo unspecified) | 58.8 | 9.1 | 3.45 | 7.3 | – |
| O=C1/C(=C\c2ccc(O)cc2)COc2ccccc21 | 466 | 12.1 | 2.92 | 6.5 | – |
| O=C1/C(=C\c2ccc(Br)cc2)C(c2ccccc2)Oc2ccccc21 (stereo unspecified) | > 1000 | 32.6 | 4.71 | > 1000 | 29.1 |
| O=C1/C(=C/c2ccc(O)cc2)COc2ccccc21 | 32.3 | 69 | 3.1 | 5.7 | – |
| O=C1CCOc2ccccc21 [CHROMANONE] | 674 | > 1000 | – | 677 | – |
| N#Cc1ccc(Cc2coc3ccccc3c2=O)cc1 | 4.8 | 6.3 | 3.58 | 3.8 | – |
| Cc1ccc(/C=C2\C(=O)c3ccccc3OC2c2ccccc2)cc1 (stereo unspecified) | > 1000 | 57 | 4.39 | 40.8 | – |
| O=C1/C(=C\c2ccc(Cl)cc2)C(c2ccccc2)Oc2ccccc21 (stereo unspecified) | > 1000 | 27.4 | 4.53 | > 1000 | – |
| O=c1c(O)c(-c2ccc(O)c(O)c2)oc2cc(O)cc(O)c12 [QUERCETIN] | 77.1 | 178 | – | 58 | – |
| O=C1C[C@@H](c2ccc(O)cc2)Oc2cc(O)cc(O)c21 [NARINGENIN] | 426 | 525 | – | 414 | – |
| O=c1c(Cc2ccc(F)cc2)coc2ccccc12 | 8.2 | 53.2 | 4.02 | 19.1 | – |
| O=C1/C(=C/c2ccccc2)C(c2ccccc2)Oc2ccccc21 (stereo unspecified) | 29.5 | 59.4 | 3.9 | 33.3 | – |
| O=c1c(Cc2ccc(O)cc2)coc2ccccc12 | 49.8 | 57.2 | 3.33 | 46.7 | – |
| O=c1c(Cc2cccc(O)c2)coc2ccccc12 | 7.3 | 17.6 | 3.31 | 6.3 | – |
| O=C1/C(=C\c2ccncc2)C(c2ccccc2)Oc2ccccc21 (stereo unspecified) | 0.7 | 4.6 | 2.85 | 1.1 | 5.14 |
| O=C1/C(=C\c2ccccc2)COc2ccccc21 | 5.5 | 13.5 | 2.89 | 6.7 | – |
| O=C1CC(c2ccccc2)Oc2ccccc21 (stereo unspecified) [FLAVANONE] | 57.6 | 71.2 | – | 51.1 | – |
| O=C1/C(=C/c2ccccc2)COc2ccccc21 | 6.2 | 53.7 | 3.07 | 5.4 | – |
| O=C1/C(=C/c2ccccc2)C(c2ccccc2)Oc2ccc(O)cc21 (stereo unspecified) | 8.7 | 44.5 | 3.5 | 5.8 | – |
| O=C1/C(=C\c2ccccc2)C(c2ccccc2)Oc2ccccc21 (stereo unspecified) | > 1000 | 52.6 | 3.9 | 27.3 | – |
| O=C1/C(=C/c2ccc(Br)cc2)C(c2ccccc2)Oc2ccccc21 (stereo unspecified) | 6.9 | 25.9 | 4.46 | 5.7 | 7.23 |
